In ChEMBL document CHEMBL6114938, “Design, synthesis, and biological evaluation of pyrazole-ciprofloxacin hybrids as antibacterial and antibiofilm agents against Staphylococcus aureus” (RSC Med Chem, 2025):
In brackets after ≈: the same amount, converted by molar mass. Activity calls are given as the source filed them. No cut-off for these calls is given here.

Columns and labels:
[1] = test system: Staphylococcus aureus; test: Antibacterial activity against Staphylococcus aureus ATCC 29213 assessed as inhibition of bacterial growth incubated for 18 to 24 hrs by two-fold serial dilution method; assay type: functional; details: time 18-24 hrs
Method in brief: (§1)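 Broth microdilution in cation-adjusted Mueller Hinton broth with two-fold serial dilutions. Inoculum came from overnight cultures on Mueller Hinton agar, set to OD600 0.08-0.1 and diluted 100-fold, then added 1:1 to the compound wells. Plates were incubated at 37 °C for 18-24 h and read visually. MIC is the lowest concentration with no turbidity.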

[2] = test system: Pseudomonas aeruginosa; test: Antibacterial activity against Pseudomonas aeruginosa PAO1 ATCC 15692 assessed as inhibition of bacterial growth incubated for 18 to 24 hrs by two-fold serial dilution method; assay type: functional; details: time 18-24 hrs; method in brief: as §1
[3] = test system: Mycobacterium tuberculosis; test: Antimycobacterial activity against Mycobacterium tuberculosis H37Ra ATCC 25177 assessed as inhibition of bacterial growth incubated for 10 days by liquid broth microdilution method; assay type: functional; details: H37Ra ATCC 25177, 240 h, time 10 day
Method in brief: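 Log-phase H37Ra (OD₆₀₀ 0.4–0.6) was grown in 7H9 with D-pantothenic acid, amino acids, 0.2% glycerol, 0.05% Tween 80 and 10% ADS, then diluted to OD₆₀₀ 0.005 (1.0×10⁶ CFU/ml). Compounds were two-fold serially diluted in 7H9, and plates were incubated for 10 days at 37 °C in 5% CO₂. MIC was the lowest concentration without visible turbidity.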

[4] = test system: Staphylococcus aureus; test: Potency index, ratio of ciprofloxacin MIC to test compound MIC for antibacterial activity against Staphylococcus aureus ATCC 29213; assay type: functional
[5] = test system: Staphylococcus aureus; test: Antibacterial activity against one-step ciprofloxacin resistant mutant of Staphylococcus aureus ATCC 29213 assessed as inhibition of bacterial growth by liquid broth microdilution assay; assay type: functional
Method in brief: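 One-step ciprofloxacin-resistant mutants were raised by plating log-phase cells adjusted to 10¹⁰ CFU/ml on ciprofloxacin-containing Mueller-Hinton agar for 48 h at 37 °C, then passaging picked colonies on ciprofloxacin plates. Mutants with a more than eightfold rise in ciprofloxacin MIC were kept. MIC was read by broth microdilution: two-fold dilutions in cation-adjusted MHB, and inoculum of OD₆₀₀ 0.08–0.1 diluted hundredfold. Plates ran 18–24 h at 37 °C, and MIC was the lowest concentration with no visible turbidity.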

[6] = test system: Staphylococcus aureus; test: Antibiofilm activity against Staphylococcus aureus ATCC 29213 assessed as inhibition of biofilm formation incubated for 24 hrs by crystal violet staining based analysis; assay type: functional
Method in brief: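 Biofilm formation assay with inoculum at OD600 0.015 from overnight culture. Twelve two-fold dilutions (128 to 0.06 µg/ml) were made in MHB with 2% sucrose in flat-bottom polystyrene wells and incubated at 37 °C for 24 h. Wells were washed with PBS pH 7.4, fixed with methanol, stained with 0.1% crystal violet, eluted with 95% ethanol and read at A595. MBIC50 is the lowest concentration giving ≥50% inhibition versus untreated culture.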

[7] = test system: Staphylococcus aureus; test: Bactericidal activity against Staphylococcus aureus ATCC 29213 assessed as bacterial killing at 8XMIC measured within 6 hrs by time-kill kinetics analysis; assay type: functional, organism-based
Method in brief: (§2)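 Time-kill: log-phase cultures at OD600 0.005 were exposed to 1×, 4× and 8× MIC at 37 °C. Viable counts (CFU/ml) were taken by plating 10-fold serial dilutions at 2, 4, 6, 8, 10 and 24 h. Curves plot log10 CFU/ml against time over 24 h.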

[8] = Cytotoxicity against human HepG2 cells assessed as reduction in cell viability incubated for 48 hrs by MTT assay; assay type: toxicity, cell-based
Method in brief: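 MTT viability assay in HepG2 cells seeded at 1000-4000 per well and allowed to adhere overnight. Compounds were tested at 1000-0.78 µg/mL for 48 h in fresh medium. MTT 0.5 mg/mL was added for 4 h at 37 °C, formazan was dissolved in DMSO, and absorbance was read at 570 nm.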

[9] = test system: Staphylococcus aureus; test: Antibacterial activity against methicillin-resistant Staphylococcus aureus assessed as inhibition of bacterial growth; assay type: functional
[10] = test system: Staphylococcus aureus; test: Ratio of MIC for antibacterial activity against Staphylococcus aureus ATCC 29213 to MBIC50 for antibiofilm activity against Staphylococcus aureus ATCC 29213; assay type: functional
[11] = test system: Staphylococcus aureus; test: Bactericidal activity against Staphylococcus aureus ATCC 29213 assessed as log reduction in bacterial load at 1XMIC measured within 9 hrs by time-kill kinetics analysis; assay type: functional; method in brief: as §2
[12] = test system: Staphylococcus aureus; test: Bactericidal activity against Staphylococcus aureus ATCC 29213 assessed as log reduction in bacterial load at 4X to 8XMIC measured within 3 hrs by time-kill kinetics analysis; assay type: functional; method in brief: as §2
[13] = target: DNA gyrase (Escherichia coli) (UniProt P0AES6+P0AES4); test: Inhibition of Escherichia coli DNA gyrase assessed as reduction in supercoiled state of plasmid using pUC19 plasmid DNA as substrate at 8XMIC incubated for 90 mins by gel electrophoresis analysis; assay type: protein-complex assay
[14] = test system: Staphylococcus aureus; test: Potency index, ratio of ciprofloxacin MBIC50 to test compound MBIC50 for antibiofilm activity against Staphylococcus aureus ATCC 29213; assay type: functional

With `O=C(CN1CCN(c2cc3c(cc2F)c(=O)c(C(=O)O)cn3C2CC2)CC1)Nc1ccc(-n2ccc(-c3ccc(Cl)cc3)n2)cc1` as the compound, how does the MIC [1] read?
Its MIC is 1 µg/mL (≈ 1.56 µM).

What about the MIC [2] of the same compound?
The MIC was 128 µg/mL (≈ 200 µM).

What about the MIC [3] of the same compound?
The MIC was 64 µg/mL (≈ 99.8 µM).

With `O=C(CN1CCN(c2cc3c(cc2F)c(=O)c(C(=O)O)cn3C2CC2)CC1)Nc1ccc(-n2ccc(-c3ccccc3)n2)cc1` as the compound, how does the MIC [1] read?
Its MIC is 0.125 µg/mL (≈ 0.206 µM).

What about the MIC [2] of the same compound?
Its MIC is 8 µg/mL (≈ 13.2 µM).

And the MIC [3]?
The MIC was 0.5 µg/mL (≈ 0.824 µM).

What about the Ratio [4] of the same compound?
Its Ratio is 2.

And the MIC [5]?
Its MIC is 0.5 µg/mL (≈ 0.824 µM).

What about the MBIC50 [6] of the same compound?
Its MBIC50 is 0.27 µg/mL.

And the Activity [7]?
Its Activity is “Active”.

And the CC50 at 48 h [8]?
Its CC50 at 48 h is over 1000 µg/mL.

For `Cc1ccc(-c2ccn(-c3ccc(NC(=O)CN4CCN(c5cc6c(cc5F)c(=O)c(C(=O)O)cn6C5CC5)CC4)cc3)n2)cc1`, which MIC [1] is on record?
Its MIC is 8 µg/mL (≈ 12.9 µM).

And the MIC [2]?
The MIC was 128 µg/mL (≈ 206 µM).

And the MIC [3]?
The MIC was 32 µg/mL (≈ 51.6 µM).

With `O=C(CN1CCN(c2cc3c(cc2F)c(=O)c(C(=O)O)cn3C2CC2)CC1)Nc1ccc(-n2ccc(-c3ccc4c(c3)OCO4)n2)cc1` as the compound, how does the MIC [1] read?
The MIC was 0.5 µg/mL (≈ 0.768 µM).

What about the MIC [2] of the same compound?
Its MIC is 64 µg/mL (≈ 98.4 µM).

And the MIC [3]?
The MIC was 32 µg/mL (≈ 49.2 µM).

What about the MIC [5] of the same compound?
The MIC was 32 µg/mL (≈ 49.2 µM).

What about the MBIC50 [6] of the same compound?
The MBIC50 was 1.84 µg/mL.

And the CC50 at 48 h [8]?
The CC50 at 48 h was over 1000 µg/mL.

Which results are given for `O=C(CN1CCN(c2cc3c(cc2F)c(=O)c(C(=O)O)cn3C2CC2)CC1)Nc1ccc(-n2ccc(-c3ccc(Br)cc3)n2)cc1`?
MIC [1]: 32 µg/mL (≈ 46.7 µM); MIC [2]: 128 µg/mL (≈ 187 µM); MIC [3]: 16 µg/mL (≈ 23.3 µM)

Which MIC [1] does the source give for `O=C(CN1CCN(c2cc3c(cc2F)c(=O)c(C(=O)O)cn3C2CC2)CC1)Nc1ccc(-n2ccc(-c3ccc4ccccc4c3)n2)cc1` here?
The MIC was 1 µg/mL (≈ 1.52 µM).

And the MIC [2]?
The MIC was 2 µg/mL (≈ 3.05 µM).

What about the MIC [3] of the same compound?
Its MIC is 1 µg/mL (≈ 1.52 µM).

With `O=C(CN1CCN(c2cc3c(cc2F)c(=O)c(C(=O)O)cn3C2CC2)CC1)Nc1ccc(-n2ccc(-c3ccccc3Cl)n2)cc1` as the compound, how does the MIC [1] read?
Its MIC is 1 µg/mL (≈ 1.56 µM).

And the MIC [2]?
Its MIC is 16 µg/mL (≈ 25 µM).

And the MIC [3]?
The MIC was 4 µg/mL (≈ 6.24 µM).

With `O=C(CN1CCN(c2cc3c(cc2F)c(=O)c(C(=O)O)cn3C2CC2)CC1)Nc1ccc(-n2ccc(-c3cccc(Cl)c3)n2)cc1` as the compound, how does the MIC [1] read?
The MIC was 8 µg/mL (≈ 12.5 µM).

And the MIC [2]?
The MIC was 64 µg/mL (≈ 99.8 µM).

What about the MIC [3] of the same compound?
Its MIC is 8 µg/mL (≈ 12.5 µM).

For `COc1cc(OC)c(-c2cc(-c3cn(-c4ccccc4)nc3-c3ccccc3)[nH]c(=N)n2)cc1OC`, which MIC [9] is on record?
Its MIC is 521 µM (≈ 250 µg/mL).

With `O=C(CN1CCN(c2cc3c(cc2F)c(=O)c(C(=O)O)cn3C2CC2)CC1)Nc1ccc(-n2ccc(-c3ccc(F)cc3)n2)cc1` as the compound, how does the MIC [1] read?
Its MIC is 0.125 µg/mL (≈ 0.2 µM).

And the MIC [2]?
The MIC was 32 µg/mL (≈ 51.2 µM).

And the MIC [3]?
Its MIC is 1 µg/mL (≈ 1.6 µM).

And the Ratio [4]?
The Ratio was 2.

What about the MIC [5] of the same compound?
Its MIC is 8 µg/mL (≈ 12.8 µM).

What about the MBIC50 [6] of the same compound?
The MBIC50 was 2.7 µg/mL.

And the CC50 at 48 h [8]?
Its CC50 at 48 h is over 1000 µg/mL.

For `NNC(=O)c1ccncc1` [ISONIAZID], which MIC [3] is on record?
The MIC was 0.034 µg/mL (≈ 0.248 µM).

For `COc1ccccc1-c1ccn(-c2ccc(NC(=O)CN3CCN(c4cc5c(cc4F)c(=O)c(C(=O)O)cn5C4CC4)CC3)cc2)n1`, which MIC [1] is on record?
The MIC was 0.125 µg/mL (≈ 0.196 µM).

And the MIC [2]?
The MIC was 64 µg/mL (≈ 101 µM).

And the MIC [3]?
The MIC was 4 µg/mL (≈ 6.28 µM).

What about the Ratio [4] of the same compound?
Its Ratio is 2.

What about the MIC [5] of the same compound?
The MIC was 0.125 µg/mL (≈ 0.196 µM).

And the MBIC50 [6]?
The MBIC50 was 0.02 µg/mL.

What about the Ratio [10] of the same compound?
Its Ratio is 6.

And the Activity [11]?
Its Activity is “>=3 log10CFU/ml”.

And the Activity [12]?
Its Activity is “>=3 log10CFU/ml”.

And the CC50 at 48 h [8]?
Its CC50 at 48 h is over 1000 µg/mL.

What about the inhibition [13] of the same compound?
The inhibition was “Active”.

And the Ratio [14]?
The Ratio was 50.
